Test results reported in article PMC2141641 (The Journal of Cell Biology, 1997).

Columns and labels:
CD36 = conditions: cited from earlier work
[1] = tested on: Human dermal microvascular endothelial cells (HMVECs); experiment: Endothelial cell migration assay, HMVECs; format: cell-based; conditions: for inhibition of bFGF-induced HMVEC migration by other CD36 ligands / effect on migration when tested alone: 2 μg/ml
In short: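 Human dermal microvascular cells (passages 6–9) were serum-starved and then migrated in a Boyden chamber 4 h at 37°C toward bFGF. Collagen I, LDL and copper-oxidized LDL were tested at 2 μg/ml, with or without 10 μg/ml anti-CD36 IgG added to both wells. Quadruplicate wells, two experiments. Counts were normalized to bFGF minus control-medium background. Two-tailed t test was run on raw data.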

[2] = tested on: Bovine adrenal capillary endothelial cells (BCECs); experiment: Endothelial cell migration assay, BCECs; format: cell-based
In short: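 Bovine adrenal capillary cells (DME, 10% donor calf serum, 1% endothelial mitogen; passage 15) were starved overnight in DME/0.1% BSA. 3 × 10^4 cells/well were attached 2 h at 37°C to a gelatinized membrane in an inverted Boyden chamber, then reinverted. GST–CD36 fusion proteins were preincubated with 2 nM TSP-1, warmed to room temperature, and added to the top wells. Migration to bFGF ran 4 h at 37°C. Migrated cells/10 high-power fields counted; normalized to bFGF minus background.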

endothelial cells [3] = conditions: cited from earlier work
CD36 null animals = conditions: ref Febbraio, M., O.V. Volpert, N.P. Bouck, and R.L. Silverstein, unpublished data; cited from earlier work
[4] = tested on: neovascularization in vivo; conditions: ref O'Reilly et al., 1994; cited from earlier work
CD36-transfected HUVECs [5] = experiment: Tube formation assay in Matrigel, CD36-transfected HUVECs; format: cell-based, human; conditions: 24 h at 37°C, endogenous TSP-1 expression by clones
CD36-transfected HUVECs [6] = experiment: Migration assay of CD36-transfected HUVEC clones; format: cell-based, human; conditions: TSP-1 2 nM, bFGF
In short: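 HUVECs at passage 2 were lipofected with a CD36 plasmid (30 μg DNA, 5 h, 37°C) and selected in 100 μg/ml G418. Cloned lines were checked for CD36 by flow cytometry. Clones migrated toward bFGF in a Boyden chamber (4 h, 37°C) with 2 nM TSP-1, with or without 10 μg/ml anti-CD36 antibody OKM-5. Four experiments; normalized to bFGF minus background.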

[7] = tested on: neovascularization, polyvinyl sponge; conditions: polyvinyl sponge assay; ref Good et al., 1990; Tolsma et al., 1993; cited from earlier work
[8] = tested on: neovascularization, rodent cornea; conditions: rodent cornea assay; ref Good et al., 1990; Tolsma et al., 1993; cited from earlier work
endothelial cells [9] = conditions: in vitro; ref Tolsma et al., 1997; cited from earlier work
endothelial cells [10] = conditions: in vitro; ref Iruela-Arispe et al., 1991; DiPietro et al., 1994; Canfield and Schor, 1995; cited from earlier work
[11] = tested on: Melanoma cells not transfected with CD36; conditions: ref Silverstein et al., 1992; cited from earlier work

Substance: low-density lipoprotein [LDL]
- binding of unoxidized LDL to CD36 (CD36; ref Endemann et al., 1993): unable to bind CD36
- inhibition of bFGF-induced HMVEC migration by other CD36 ligands [1]: failed to influence HMVEC migration
- effect on migration when tested alone [1]: no significant effect on migration

Substance: human type I collagen [human collagen I]
- inhibition of bFGF-induced HMVEC migration by other CD36 ligands [1]: inhibited bFGF-induced HMVEC migration
- effect on migration when tested alone [1]: no significant effect on migration

Substance: oxidized low-density lipoprotein [OxLDL]
- inhibition of bFGF-induced HMVEC migration by other CD36 ligands [1]: inhibited bFGF-induced HMVEC migration
- effect on migration when tested alone [1]: no significant effect on migration
- concentration below which ineffective at inhibiting migration ([1]; bFGF-induced HMVEC migration, data not shown): below 0.1 nM

Substance: FP93-120: GST–CD36 fusion protein containing the TSP-1 binding region, amino acids 93–120 (YRVRFLAKENVTQDAEDNTVSFLQPNGA; left off: GST, end not stated, kept) [reference compound]
- block of inhibition of migration by Col overlap peptide ([2]; Col overlap 30 μM, bFGF, fusion protein preincubated 2 h at 4°C): blocked the inhibitory effects of Col overlap

Substance: Angiostatin
- inhibition of endothelial cell migration in vitro by angiostatin (endothelial cells [3]; ref Gately et al., 1996): well-established inhibitor of endothelial cell migration in vitro
- inhibition of HMVEC migration by angiostatin ([1]; angiostatin 2 μg/ml, bFGF, control inhibitor): inhibition of endothelial cell migration by angiostatin
- inhibition of corneal neovascularization in CD36 null animals (CD36 null animals): not by angiostatin is defective in CD36 null animals
- inhibition of angiogenesis in vivo by angiostatin [4]: of angiogenesis in vivo

Substance: glutathione-S-transferase [GST, reference compound]
- block of TSP-1 inhibition of bFGF-induced migration ([2]; TSP-1 2 nM, fusion protein preincubated 2 h at 4°C, migration 4 h at 37°C): ineffective

Substance: Thrombospondin-1 [TSP-1]
- concentrations effective in vitro (inhibition of angiogenesis) (endothelial cells [3]; ref Good et al., 1990, Tolsma et al., 1993): subnanomolar
- concentration inhibiting endothelial cell migration (biphasic dose response) (endothelial cells [3]; ref Taraboletti et al., 1990, Tolsma et al., 1993, Gao et al., 1996): less than 20 nM
- TSP-1 inhibition of tube formation after CD36 transfection (CD36-transfected HUVECs [5]): became sensitive to TSP-1 inhibition of both migration and tube formation
- interaction of TSP-1 with CD36 amino acids 93–120 (CD36; minimal region of CD36, ref Pearce et al., 1995): specific, saturable, and reversible manner
- inhibition of bFGF-induced HMVEC migration by TSP-1 ([1]; TSP-1 2 nM): inhibition of bFGF-induced migration of HMVECs by TSP-1
- TSP-1 inhibition of migration of CD36-transfected clone 35 (CD36-transfected HUVECs [6]; clone 35 (very low CD36)): refractory to TSP-1 inhibition
- TSP-1 inhibition of migration of CD36-transfected clones 31 and 36 (CD36-transfected HUVECs [6]; clones 31 and 36 (higher CD36)): sensitive to TSP-1 inhibition
- prevention of neovascularization in vivo, polyvinyl sponge [7]: able to prevent neovascularization in vivo
- prevention of neovascularization in vivo, rodent cornea [8]: able to prevent neovascularization in vivo
- inhibition of bFGF-induced migration by TSP-1, BCEC ([2]; TSP-1 2 nM): TSP-1 inhibition of bFGF-induced migration
- concentration inhibiting lumen formation (endothelial cells [9]): below 20 nM
- concentration inhibiting tube formation (endothelial cells [10]): below 20 nM
- TSP-1 binding to melanoma cells not transfected with CD36 [11]: do not bind TSP-1
- inhibition of corneal neovascularization in CD36 null animals (CD36 null animals): defective in CD36 null animals
